Experimental data from ChEMBL document CHEMBL1158173, “Carbodithioic acid esters of fluoxetine, a novel class of dual-function spermicides” (2008).
≈ marks a conversion by molar mass, not a printed value. Calls of active or inactive are those of the source. The calls are words filed in the database; no cut-off is given here.

Experiments:
Type in all cases: functional
[1] = system: Aspergillus fumigatus; assay: Antifungal activity against Aspergillus fumigatus after 48 hrs by broth microdilution technique
[2] = system: Candida albicans; assay: Antifungal activity against Candida albicans after 48 hrs by broth microdilution technique
[3] = system: Sporothrix schenckii; assay: Antifungal activity against Sporothrix schenckii after 48 hrs by broth microdilution technique
[4] = system: Cryptococcus neoformans; assay: Antifungal activity against Cryptococcus neoformans after 48 hrs by broth microdilution technique
[5] = system: Candida parapsilosis; assay: (§1) Antifungal activity against Candida parapsilosis ATCC 22019 after 48 hrs by broth microdilution technique; conditions: for MIC: Lodderomyces parapsilosis, ATCC 22019, 48 h
[6] = system: Sperm; assay: (§2) Spermicidal activity in liquefied human semen assessed as drug level required to kill 100% sperm in 20 seconds
[7] = system: Trichophyton mentagrophytes; assay: Antifungal activity against Trichophyton mentagrophytes after 48 hrs by broth microdilution technique
[8] = system: Trichomonas vaginalis; assay: Antitrichomonas activity against Trichomonas vaginalis after 48 hrs by trypan blue staining
In short: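 Trichomonas vaginalis was grown in TYM medium and used in log phase, one day after routine subculture. Compounds in DMSO stock were serially diluted in TYM medium, with DMSO/TYM as vehicle control. Wells received 5 × 10³ trophozoites and were incubated anaerobically at 37 °C. Viability was scored daily by trypan blue and cell counts, and MIC was read at 48 h. Finer dilutions were then retested, and the final MIC was taken from a concentration versus viable-trophozoite-number curve.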

[9] = as §2
[10] = system: Candida albicans; assay: Antifungal activity against Candida albicans ATCC 6019 after 48 hrs by broth microdilution technique; conditions: ATCC 6019, 48 h
[11] = system: Candida albicans; assay: Antifungal activity against Candida albicans MTCC 1346 after 48 hrs by broth microdilution technique; conditions: MTCC 1346, 48 h
[12] = system: Candida albicans; assay: Antifungal activity against Candida albicans ATCC 10231 after 48 hrs by broth microdilution technique; conditions: ATCC 10231, 48 h
[13] = system: Candida parapsilosis; assay: as §1; conditions: Lodderomyces parapsilosis, ATCC 22019, 48 h
[14] = system: Candida albicans; assay: Antifungal activity against Candida albicans MTCC 183 after 48 hrs by broth microdilution technique; conditions: MTCC 183, 48 h
[15] = system: Candida albicans; assay: Antifungal activity against Candida albicans ATCC 66027 after 48 hrs by broth microdilution technique; conditions: ATCC 66027, 48 h
[16] = system: Pichia kudriavzevii; assay: Antifungal activity against Candida krusei ATCC 6258 after 48 hrs by broth microdilution technique; conditions: ATCC 6258, 48 h
[17] = system: Candida albicans; assay: Antifungal activity against Candida albicans ATCC 10453 after 48 hrs by broth microdilution technique; conditions: ATCC 10453, 48 h

Question: For `CN(CCC(Oc1ccc(C(F)(F)F)cc1)c1ccccc1)C(=S)SCC(O)CN1CCOCC1` (stereo not drawn), which MIC [1] is on record?
Answer: Its MIC is 50 µg/mL (≈ 94.6 µM).

Question: What about the Activity [2] of the same molecule?
Answer: The Activity was “inactive”.

Question: What about the Activity [3] of the same molecule?
Answer: The Activity was “inactive”.

Question: And the Activity [4]?
Answer: The Activity was “inactive”.

Question: What about the Activity [5] of the same molecule?
Answer: Its Activity is “inactive”.

Question: What about the Activity [6] of the same molecule?
Answer: Its Activity is “inactive”.

Question: What about the Activity [7] of the same molecule?
Answer: Its Activity is “inactive”.

Question: For `CN(CCC(Oc1ccc(C(F)(F)F)cc1)c1ccccc1)CC(O)CSC(=S)N1CCCCCC1` (stereo not drawn), which Activity [1] is on record?
Answer: The Activity was “inactive”.

Question: And the Activity [2]?
Answer: Its Activity is “inactive”.

Question: And the Activity [3]?
Answer: The Activity was “inactive”.

Question: What about the Activity [4] of the same molecule?
Answer: The Activity was “inactive”.

Question: And the Activity [5]?
Answer: The Activity was “inactive”.

Question: And the Activity [6]?
Answer: The Activity was “inactive”.

Question: And the Activity [7]?
Answer: Its Activity is “inactive”.

Question: With `Cc1ncc([N+](=O)[O-])n1CCO` [METRONIDAZOLE] as the molecule, how does the Activity [1] read?
Answer: The Activity was “inactive”.

Question: What about the Activity [2] of the same molecule?
Answer: The Activity was “inactive”.

Question: And the Activity [3]?
Answer: Its Activity is “inactive”.

Question: What about the Activity [4] of the same molecule?
Answer: The Activity was “inactive”.

Question: What about the MIC [8] of the same molecule?
Answer: Its MIC is 0.54 µg/mL (≈ 3.16 µM).

Question: What about the Activity [5] of the same molecule?
Answer: The Activity was “inactive”.

Question: And the Activity [6]?
Answer: The Activity was “inactive”.

Question: What about the Activity [7] of the same molecule?
Answer: The Activity was “inactive”.

Question: Which Activity [1] does the source give for `CN(CCC(Oc1ccc(C(F)(F)F)cc1)c1ccccc1)CC(O)CSC(=S)N1CCCCC1` (stereo not drawn) here?
Answer: Its Activity is “inactive”.

Question: What about the Activity [2] of the same molecule?
Answer: The Activity was “inactive”.

Question: And the Activity [3]?
Answer: The Activity was “inactive”.

Question: What about the MIC [4] of the same molecule?
Answer: The MIC was 25 µg/mL (≈ 47.5 µM).

Question: What about the Activity [5] of the same molecule?
Answer: Its Activity is “inactive”.

Question: And the Activity [6]?
Answer: Its Activity is “inactive”.

Question: And the Activity [7]?
Answer: Its Activity is “inactive”.

Question: With `CN(C)CCSC(=S)N(C)CCC(Oc1ccc(C(F)(F)F)cc1)c1ccccc1` (stereo not drawn) as the molecule, how does the MIC [1] read?
Answer: Its MIC is 25 µg/mL (≈ 54.8 µM).

Question: What about the MIC [2] of the same molecule?
Answer: Its MIC is 50 µg/mL (≈ 110 µM).

Question: And the MIC [3]?
Answer: The MIC was 12.5 µg/mL (≈ 27.4 µM).

Question: And the MIC [4]?
Answer: The MIC was 50 µg/mL (≈ 110 µM).

Question: And the MIC [8]?
Answer: The MIC was 52 µg/mL (≈ 114 µM).

Question: And the MIC [5]?
Answer: Its MIC is 50 µg/mL (≈ 110 µM).

Question: And the MEC [9]?
Answer: The MEC was 1%.

Question: And the MIC [7]?
Answer: The MIC was 6.25 µg/mL (≈ 13.7 µM).

Question: Which MIC [1] does the source give for `CN(CCC(Oc1ccc(C(F)(F)F)cc1)c1ccccc1)C(=S)SCC(O)CN1CCCC1` (stereo not drawn) here?
Answer: The MIC was 50 µg/mL (≈ 97.5 µM).

Question: And the Activity [2]?
Answer: Its Activity is “inactive”.

Question: What about the MIC [3] of the same molecule?
Answer: The MIC was 50 µg/mL (≈ 97.5 µM).

Question: And the Activity [4]?
Answer: Its Activity is “inactive”.

Question: And the MIC [8]?
Answer: The MIC was 6.95 µg/mL (≈ 13.6 µM).

Question: And the MIC [5]?
Answer: The MIC was 50 µg/mL (≈ 97.5 µM).

Question: What about the MEC [9] of the same molecule?
Answer: The MEC was 0.5%.

Question: And the MIC [7]?
Answer: Its MIC is 25 µg/mL (≈ 48.8 µM).

Question: For `CNCCC(Oc1ccc(C(F)(F)F)cc1)c1ccccc1` (stereo not drawn) [FLUOXETINE], which Activity [1] is on record?
Answer: The Activity was “inactive”.

Question: What about the MIC [2] of the same molecule?
Answer: Its MIC is 50 µg/mL (≈ 162 µM).

Question: And the MIC [3]?
Answer: The MIC was 50 µg/mL (≈ 162 µM).

Question: And the MIC [4]?
Answer: Its MIC is 25 µg/mL (≈ 80.8 µM).

Question: What about the MIC [8] of the same molecule?
Answer: The MIC was 28 µg/mL (≈ 90.5 µM).

Question: What about the MIC [5] of the same molecule?
Answer: Its MIC is 50 µg/mL (≈ 162 µM).

Question: What about the MIC [7] of the same molecule?
Answer: Its MIC is 50 µg/mL (≈ 162 µM).

Question: With `CN(CCC(Oc1ccc(C(F)(F)F)cc1)c1ccccc1)CC(O)CSC(=S)N(C)Cc1ccccc1` (stereo not drawn) as the molecule, how does the Activity [1] read?
Answer: The Activity was “inactive”.

Question: And the Activity [2]?
Answer: The Activity was “inactive”.

Question: And the Activity [3]?
Answer: Its Activity is “inactive”.

Question: And the Activity [4]?
Answer: Its Activity is “inactive”.

Question: And the Activity [5]?
Answer: The Activity was “inactive”.

Question: And the Activity [6]?
Answer: The Activity was “inactive”.

Question: What about the Activity [7] of the same molecule?
Answer: The Activity was “inactive”.

Question: With `CN(CCC(Oc1ccc(C(F)(F)F)cc1)c1ccccc1)CC(O)CSC(=S)N1CCOCC1` (stereo not drawn) as the molecule, how does the Activity [1] read?
Answer: Its Activity is “inactive”.

Question: And the Activity [2]?
Answer: The Activity was “inactive”.

Question: And the MIC [3]?
Answer: Its MIC is 25 µg/mL (≈ 47.3 µM).

Question: And the Activity [4]?
Answer: The Activity was “inactive”.

Question: What about the MIC [5] of the same molecule?
Answer: The MIC was 50 µg/mL (≈ 94.6 µM).

Question: What about the Activity [6] of the same molecule?
Answer: The Activity was “inactive”.

Question: And the MIC [7]?
Answer: The MIC was 12.5 µg/mL (≈ 23.6 µM).

Question: What does the source list for `CN(CCC(Oc1ccc(C(F)(F)F)cc1)c1ccccc1)C(=S)SCCN1CCCC1` (stereo not drawn)?
Answer: MIC [1]: 12.5 µg/mL (≈ 25.9 µM); MIC [2]: 6.25 µg/mL (≈ 12.9 µM); MIC [3]: 25 µg/mL (≈ 51.8 µM); MIC [10]: 6.25 µg/mL (≈ 12.9 µM); MIC [11]: 6.25 µg/mL (≈ 12.9 µM); MIC [12]: 6.25 µg/mL (≈ 12.9 µM); MIC [13]: 3.12 µg/mL (≈ 6.47 µM); MIC [4]: 3.12 µg/mL (≈ 6.46 µM); MIC [14]: 3.12 µg/mL (≈ 6.47 µM); MIC [8]: 14 µg/mL (≈ 29 µM); MIC [15]: 6.25 µg/mL (≈ 12.9 µM); MIC [5]: 3.12 µg/mL (≈ 6.46 µM); MEC [9]: 0.05%; MIC [7]: 12.5 µg/mL (≈ 25.9 µM); MIC [16]: 6.25 µg/mL (≈ 12.9 µM); MIC [17]: 6.25 µg/mL (≈ 12.9 µM)

Question: Which Activity [1] does the source give for `CN1CCN(C(=S)SCC(O)CN(C)CCC(Oc2ccc(C(F)(F)F)cc2)c2ccccc2)CC1` (stereo not drawn) here?
Answer: Its Activity is “inactive”.

Question: And the Activity [2]?
Answer: Its Activity is “inactive”.

Question: What about the Activity [3] of the same molecule?
Answer: The Activity was “inactive”.

Question: And the MIC [4]?
Answer: The MIC was 12.5 µg/mL (≈ 23.1 µM).

Question: What about the MIC [8] of the same molecule?
Answer: Its MIC is 6.68 µg/mL (≈ 12.3 µM).

Question: And the Activity [5]?
Answer: Its Activity is “inactive”.

Question: And the MEC [9]?
Answer: Its MEC is 1%.

Question: And the MIC [7]?
Answer: Its MIC is 25 µg/mL (≈ 46.2 µM).

Question: Which MIC [1] does the source give for `CCN(CC)CCSC(=S)N(C)CCC(Oc1ccc(C(F)(F)F)cc1)c1ccccc1` (stereo not drawn) here?
Answer: The MIC was 6.25 µg/mL (≈ 12.9 µM).

Question: And the MIC [2]?
Answer: The MIC was 50 µg/mL (≈ 103 µM).

Question: And the MIC [3]?
Answer: Its MIC is 6.25 µg/mL (≈ 12.9 µM).

Question: What about the MIC [4] of the same molecule?
Answer: The MIC was 50 µg/mL (≈ 103 µM).

Question: What about the MIC [8] of the same molecule?
Answer: The MIC was 24 µg/mL (≈ 49.5 µM).

Question: What about the MIC [5] of the same molecule?
Answer: The MIC was 50 µg/mL (≈ 103 µM).

Question: And the MEC [9]?
Answer: The MEC was 1%.

Question: What about the MIC [7] of the same molecule?
Answer: Its MIC is 12.5 µg/mL (≈ 25.8 µM).
